Measurements taken from ChEMBL document CHEMBL5512642, “Novel triterpenoid pyrones, phthalimides and phthalates are selectively cytotoxic in CCRF-CEM cancer cells - Synthesis, potency, and mitochondrial mechanism of action” (Eur J Med Chem, 2024).
The source made the active and inactive calls. No cut-off for these calls is given here.

Columns and labels:
[1] = system: CCRF-CEM; assay: Antimitotic activity against human CCRF-CEM cells assessed as decrease in cell division at 5 times of IC50; assay type: functional, cell-based
Summary of the method: (§1)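 Mitotic fraction scored with the pH3 Ser10 marker and DNA synthesis with BrdU incorporation. For transcription, cells received a short BrU pulse after the 24 h pre-incubation. Read by flow cytometry against untreated cells.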

[2] = system: CCRF-CEM; assay: Induction of apoptosis in human CCRF-CEM cells assessed as early apoptotic cells at 1 time IC50 incubated for 24 hrs by Annexin V and propidium iodide staining based flow cytometry analysis (reference value: 1.4%); assay type: functional
[3] = system: K562; assay: Cytotoxicity against human K562 cells assessed as reduction in cell viability incubated for 72 hrs by MTS assay; assay type: functional, cell-based; conditions: K562, 72 h
[4] = Metabolic stability in human liver microsomes assessed as compound remaining at measured at 30 mins in presence of NADPH by RF-MS analysis; assay type: ADME, Microsome; conditions: read-out: Stability
Summary of the method: (§2)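 Human liver microsomes with NADPH cofactor to assess phase I oxidation. Compound remaining sampled at 15, 30 and 60 min; intrinsic clearance derived and categorized. Run in triplicate.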

[5] = Cytotoxicity against human MRC5 cells assessed as reduction in cell viability incubated for 72 hrs by MTS assay; assay type: toxicity, cell-based
[6] = Apparent permeability of the compound across apical to basolateral side in MDCK-MDR1 cells assessed as compound recovery at 10 uM incubated for 1 hr by RF-MS analysis; assay type: ADME, cell-based, Canis lupus familiaris; conditions: dog, read-out: Activity
Summary of the method: (§3)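 Caco-2 and MDCK-MDR1 monolayers; transport measured in both directions, apical→basolateral and basolateral→apical. Efflux ratio taken from the two directions; ER > 2 counted as active efflux. Compound recovery reported. Cell-based permeability runs done in duplicate.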

[7] = system: CCRF-CEM; assay: Induction of apoptosis in human CCRF-CEM cells assessed as early apoptotic cells at 5 time IC50 incubated for 24 hrs by Annexin V and propidium iodide staining based flow cytometry analysis (reference value: 1.4%); assay type: functional
[8] = Metabolic stability in human liver microsomes assessed as compound remaining at measured at 60 mins in presence of NADPH by RF-MS analysis; assay type: ADME, Microsome; conditions: read-out: Stability; summary of the method: as §2
[9] = system: CCRF-CEM; assay: Induction of mitochondrial membrane potential loss in human CCRF-CEM cells assessed as cells with depolarized mitochondria (P2 gate) by measuring green fluorescence intensity at 1 time IC50 incubated for 24 hrs by JC-1 staining based flow cytometry (reference value: 2.1%)
[10] = system: CCRF-CEM; assay: Induction of apoptosis in human CCRF-CEM cells assessed as viable cells at 1 time IC50 incubated for 24 hrs by Annexin V and propidium iodide staining based flow cytometry analysis (reference value: 98%); assay type: functional
[11] = Stability in human plasma assessed as compound remaining measured 15 mins by RF-MS analysis; assay type: ADME, cell-free; conditions: read-out: Stability
Summary of the method: (§4)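 Compounds incubated in human plasma in vitro for up to 2 h. Percent remaining sampled at 15, 30, 60 and 120 min. Run in triplicate.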

[12] = Apparent permeability of the compound across apical to basolateral side in human Caco-2 cells assessed as compound recovery; assay type: ADME, cell-based; conditions: read-out: Activity; summary of the method: as §3
[13] = Stability in human plasma assessed as compound remaining measured 30 mins by RF-MS analysis; assay type: ADME, cell-free; conditions: read-out: Stability; summary of the method: as §4
[14] = Apparent permeability of the compound in MDCK-MDR1 cells at 10 uM incubated for 1 hr by RF-MS analysis; assay type: ADME, cell-based, Canis lupus familiaris; conditions: dog; summary of the method: as §3
[15] = Cytotoxicity against human K562-Tax cells assessed as reduction in cell viability incubated for 72 hrs by MTS assay; assay type: functional, cell-based
[16] = Cytotoxicity against human BJ cells assessed as reduction in cell viability incubated for 72 hrs by MTS assay; assay type: toxicity, cell-based
[17] = Stability in human plasma assessed as compound remaining measured 120 mins by RF-MS analysis; assay type: ADME, cell-free; conditions: read-out: Stability; summary of the method: as §4
[18] = system: CEM-DNR; assay: Cytotoxicity against human CEM-DNR cells assessed as reduction in cell viability incubated for 72 hrs by MTS assay; assay type: functional, cell-based
[19] = system: CCRF-CEM; assay: Induction of apoptosis in human CCRF-CEM cells assessed as reduction in Bcl-XL expression at 5 time of IC50 incubated for 24 hrs by Western blot analysis; assay type: functional, cell-based
Summary of the method: (§5)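 Lysate 20 µg protein per lane on SDS-PAGE, transferred to nitrocellulose, blocked in 5% BSA/TBS-Tween. Probed overnight at 4 °C with anti-caspase-3, Bcl-2, Bcl-XL, β-actin, then HRP secondary 1 h. ECL chemiluminescence detection.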

[20] = Efflux ratio of apparent permeability across basolateral to apical side over apical to basolateral side in human Caco-2 cells; assay type: ADME, cell-based; summary of the method: as §3
[21] = system: CCRF-CEM; assay: Induction of apoptosis in human CCRF-CEM cells assessed as late apoptotic cells at 1 time IC50 incubated for 24 hrs by Annexin V and propidium iodide staining based flow cytometry analysis (reference value: 0.5%); assay type: functional
[22] = Stability in human plasma assessed as compound remaining measured 60 mins by RF-MS analysis; assay type: ADME, cell-free; conditions: read-out: Stability; summary of the method: as §4
[23] = Metabolic stability in human liver microsomes assessed as compound remaining at measured at 15 mins in presence of NADPH by RF-MS analysis; assay type: ADME, Microsome; conditions: read-out: Stability; summary of the method: as §2
[24] = system: CCRF-CEM; assay: Induction of apoptosis in human CCRF-CEM cells assessed as necrotic cells at 5 time IC50 incubated for 24 hrs by Annexin V and propidium iodide staining based flow cytometry analysis (reference value: 0.; assay type: functional
[25] = system: CCRF-CEM; assay: Induction of apoptosis in human CCRF-CEM cells assessed as necrotic cells at 1 time IC50 incubated for 24 hrs by Annexin V and propidium iodide staining based flow cytometry analysis (reference value: 0.1%); assay type: functional
[26] = Apparent permeability of the compound in human Caco-2 cells; assay type: ADME, cell-based; summary of the method: as §3
[27] = system: A549; assay: Cytotoxicity against human A549 cells assessed as reduction in cell viability incubated for 72 hrs by MTS assay; assay type: functional, cell-based; conditions: A549, 72 h
[28] = system: U2OS; assay: Cytotoxicity against human U2OS cells assessed as reduction in cell viability incubated for 72 hrs by MTS assay; assay type: functional, cell-based
[29] = Efflux ratio of apparent permeability across basolateral to apical side over apical to basolateral side in MDCK-MDR1 cells; assay type: ADME, cell-based, Canis lupus familiaris; conditions: dog; summary of the method: as §3
[30] = Plasma protein binding in human assessed as fraction bound at 10 uM by rapid equilibrium dialysis based RF-MS analysis; assay type: ADME, cell-free; conditions: read-out: PPB (converted)
Summary of the method: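 Human plasma protein binding measured by equilibrium dialysis and reported as percent fraction bound. Run in triplicate.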

[31] = system: CCRF-CEM; assay: Induction of apoptosis in human CCRF-CEM cells assessed as late apoptotic cells at 5 time IC50 incubated for 24 hrs by Annexin V and propidium iodide staining based flow cytometry analysis (reference value: 0.5%); assay type: functional
[32] = system: HCT 116 TP53(-/-); assay: Cytotoxicity against human HCT116-p53-null cells assessed as reduction in cell viability incubated for 72 hrs by MTS assay; assay type: functional, cell-based
[33] = system: CCRF-CEM; assay: Induction of mitochondrial membrane potential loss in human CCRF-CEM cells assessed as cells with depolarized mitochondria (P2 gate) by measuring green fluorescence intensity at 5 time IC50 incubated for 24 hrs by JC-1 staining based flow cytometry (reference value: 2.1%)
[34] = system: CCRF-CEM; assay: Induction of apoptosis in human CCRF-CEM cells assessed as viable cells at 5 time IC50 incubated for 24 hrs by Annexin V and propidium iodide staining based flow cytometry analysis (reference value: 98%); assay type: functional
[35] = system: HCT-116; assay: Cytotoxicity against human HCT-116 cells assessed as reduction in cell viability incubated for 72 hrs by MTS assay; assay type: functional, cell-based; conditions: HCT-116, 72 h
[36] = system: CCRF-CEM; assay: Induction of apoptosis in human CCRF-CEM cells assessed as reduction in Bcl-2 expression at 5 time of IC50 incubated for 24 hrs by Western blot analysis; assay type: functional, cell-based; summary of the method: as §5
[37] = system: CCRF-CEM; assay: Cytotoxicity against human CCRF-CEM cells assessed as reduction in cell viability incubated for 72 hrs by MTS assay; assay type: functional, cell-based
[38] = system: CCRF-CEM; assay: Induction of apoptosis in human CCRF-CEM cells assessed as reduction in caspase-3 expression at 5 time of IC50 incubated for 24 hrs by Western blot analysis; assay type: functional, cell-based; summary of the method: as §5
[39] = system: CCRF-CEM; assay: Antiproliferative activity against human CCRF-CEM cells assessed as inhibition of RNA synthesis at 5 time of IC50 by BrdU incorporation assay; assay type: functional, cell-based; conditions: in the assay text read “BrU incorporation assay” for “BrdU incorporation assay”; summary of the method: as §1

C=C(C)[C@@H]1CC[C@]2(C(=O)O)CC[C@]3(C)[C@H](CC[C@@H]4[C@@]5(C)Cc6c(C(F)(F)F)cc(C(=O)OC)c(C(=O)OC)c6C(C)(C)[C@@H]5CC[C@]43C)[C@@H]12
Activity [1]: Active | Activity [2]: 4.3% | IC50 [3]: 18 µM | remaining at 0.5 h [4]: 102% | IC50 at 72 h [5]: > 50 µM | recovery at 1 h, 10 µM [6]: 71.2% | Activity [7]: 8.5% | remaining at 1 h [8]: 76% | Activity [9]: 2.4% | Activity [10]: 92.9% | remaining at 0.25 h [11]: 103% | recovery [12]: 75.8% | remaining at 0.5 h [13]: 96.7% | Papp at 1 h, 10 µM [14]: 4.46 ×10⁻⁶ cm/s | IC50 [15]: > 50 µM | IC50 at 72 h [16]: > 50 µM | remaining at 2 h [17]: 93.8% | IC50 [18]: > 50 µM | Activity [19]: Active | efflux ratio [20]: 5.62 | Activity [21]: 2.8% | remaining at 1 h [22]: 96.2% | remaining at 0.25 h [23]: 91% | Activity [24]: 0% | Activity [25]: 0% | Papp [26]: 1.73 ×10⁻⁶ cm/s | IC50 [27]: 18 µM | IC50 [28]: 17 µM | efflux ratio [29]: 6.95 | fraction unbound at 10 µM [30]: 0.184 | Activity [31]: 4.2% | IC50 [32]: 13 µM | Activity [33]: 38.1% | Activity [34]: 87.3% | IC50 [35]: 23 µM | Activity [36]: Active | IC50 [37]: 3.8 µM

C=C(C)[C@@H]1CC[C@]2(C(=O)O)CC[C@]3(C)[C@H](CC[C@@H]4[C@@]5(C)Cc6c(C(F)(F)F)cc(=O)oc6C(C)(C)[C@@H]5CC[C@]43C)[C@@H]12
Activity [1]: Active | Activity [2]: 5.3% | IC50 [3]: 22 µM | remaining at 0.5 h [4]: 86% | IC50 at 72 h [5]: 28 µM | recovery at 1 h, 10 µM [6]: 70.7% | Activity [7]: 17.3% | Activity [38]: Active | remaining at 1 h [8]: 70% | Activity [9]: 4.4% | Activity [10]: 90.9% | remaining at 0.25 h [11]: 99.9% | recovery [12]: 104% | remaining at 0.5 h [13]: 99.2% | Papp at 1 h, 10 µM [14]: 0.14 ×10⁻⁶ cm/s | IC50 [15]: 10 µM | IC50 at 72 h [16]: > 50 µM | remaining at 2 h [17]: 93.6% | IC50 [18]: 7.8 µM | Activity [19]: Active | efflux ratio [20]: 28.4 | Activity [21]: 3.7% | remaining at 1 h [22]: 102% | remaining at 0.25 h [23]: 100% | Activity [24]: 0% | Activity [25]: 0.1% | Papp [26]: 0.04 ×10⁻⁶ cm/s | IC50 [27]: 16 µM | IC50 [28]: 18 µM | efflux ratio [29]: 26 | fraction unbound at 10 µM [30]: 0.135 | Activity [31]: 31.5% | IC50 [32]: 15 µM | Activity [33]: 30.2% | Activity [39]: Active | Activity [34]: 51.2% | IC50 [35]: 13 µM | Activity [36]: Active | IC50 [37]: 4 µM
